Source: ChEMBL document CHEMBL5058577, “EUbOPEN Chemogenomics Library 2 (Multiplex)” (2022)

System: Fibroblast
Assay: Multiplex assay against human fibroblast
Format: toxicity, cell-based
Method in brief: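 Cells were classed with CellPathfinder machine-learning gating, first as Hoechst high-intensity objects or normal cells, then (normal cells) as healthy, pyknosed or fragmented nuclei, and finally (pyknosed cells) as mitotic or apoptotic. Staining of live cells at seeding used Hoechst33342, BioTracker Green Microtubule Cytoskeleton Dye, MitoTracker Red and Annexin V Alexa Fluor 680, with imaging on a CQ1 microscope at 37°C and 5% CO2 after compound addition. Tubulin, mitochondrial-mass and membrane-permeability phenotypes are per cents of healthy-nucleus cells.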

[1] = 12 h, 1 µM, compound concentration 1 uM, replicate 1
[2] = 12 h, 1 µM, compound concentration 1 uM, replicate 2
[3] = 12 h, 10 µM, compound concentration 10 uM, replicate 1
[4] = 12 h, 10 µM, compound concentration 10 uM, replicate 2
[5] = 24 h, 1 µM, compound concentration 1 uM, replicate 1
[6] = 24 h, 1 µM, compound concentration 1 uM, replicate 2
[7] = 24 h, 10 µM, compound concentration 10 uM, replicate 1
[8] = 24 h, 10 µM, compound concentration 10 uM, replicate 2
[9] = 48 h, 1 µM, compound concentration 1 uM, replicate 1
[10] = 48 h, 1 µM, compound concentration 1 uM, replicate 2
[11] = 48 h, 10 µM, compound concentration 10 uM, replicate 1
[12] = 48 h, 10 µM, compound concentration 10 uM, replicate 2

**Q.** Which results are given for CCCCCCNC(=O)Nc1ccc(S(=O)(=O)Nc2ccc(CCNC[C@H](O)COc3ccc(O)cc3)cc2)cc1 [L-755507]?
**A.** Population Apoptotic (%) [1]: 40%; Population Fragmented Nuclei (%) [1]: 27%; Population Healthy Nuclei (%) [1]: 59%; Population Hoechst High Intensity Objects (%) [1]: 1%; Population Membrane Permeable-Phenotype (%) [1]: 3%; Population Mitochondria Different-Phenotype (%) [1]: 6%; Population Mitotic Cells (%) [1]: 60%; Population Normal (%) [1]: 98%; Population Pyknosed Nuclei (%) [1]: 12%; Population Tubulin-Different-Phenotype (%) [1]: 34%; Total Cell Count [1]: 198; Population Apoptotic (%) [2]: 46%; Population Fragmented Nuclei (%) [2]: 21%; Population Hoechst High Intensity Objects (%) [2]: 3%; Population Mitochondria Different-Phenotype (%) [2]: 3%; Population Mitotic Cells (%) [2]: 53%; Population Normal (%) [2]: 96%; Population Pyknosed Nuclei (%) [2]: 19%; Population Tubulin-Different-Phenotype (%) [2]: 36%; Total Cell Count [2]: 160; Population Apoptotic (%) [3]: 45%; Population Fragmented Nuclei (%) [3]: 17%; Population Healthy Nuclei (%) [3]: 72%; Population Hoechst High Intensity Objects (%) [3]: 5%; Population Membrane Permeable-Phenotype (%) [3]: 0%; Population Mitochondria Different-Phenotype (%) [3]: 10%; Population Mitotic Cells (%) [3]: 54%; Population Normal (%) [3]: 94%; Population Pyknosed Nuclei (%) [3]: 10%; Population Tubulin-Different-Phenotype (%) [3]: 47%; Total Cell Count [3]: 218; Population Apoptotic (%) [4]: 42%; Population Fragmented Nuclei (%) [4]: 34%; Population Healthy Nuclei (%) [4]: 48%; Population Membrane Permeable-Phenotype (%) [4]: 1%; Population Mitochondria Different-Phenotype (%) [4]: 19%; Population Mitotic Cells (%) [4]: 57%; Population Pyknosed Nuclei (%) [4]: 17%; Population Tubulin-Different-Phenotype (%) [4]: 64%; Total Cell Count [4]: 172; Population Apoptotic (%) [5]: 31%; Population Fragmented Nuclei (%) [5]: 26%; Population Healthy Nuclei (%) [5]: 63%; Population Hoechst High Intensity Objects (%) [5]: 1%; Population Membrane Permeable-Phenotype (%) [5]: 0%; Population Mitochondria Different-Phenotype (%) [5]: 3%; Population Mitotic Cells (%) [5]: 68%; Population Normal (%) [5]: 98%; Population Pyknosed Nuclei (%) [5]: 9%; Population Tubulin-Different-Phenotype (%) [5]: 27%; Total Cell Count [5]: 196; Population Apoptotic (%) [6]: 39%; Population Healthy Nuclei (%) [6]: 59%; Population Hoechst High Intensity Objects (%) [6]: 2%; Population Membrane Permeable-Phenotype (%) [6]: 3%; Population Mitochondria Different-Phenotype (%) [6]: 12%; Population Mitotic Cells (%) [6]: 60%; Population Normal (%) [6]: 97%; Population Pyknosed Nuclei (%) [6]: 13%; Population Tubulin-Different-Phenotype (%) [6]: 44%; Total Cell Count [6]: 176; Population Apoptotic (%) [7]: 72%; Population Fragmented Nuclei (%) [7]: 21%; Population Healthy Nuclei (%) [7]: 70%; Population Hoechst High Intensity Objects (%) [7]: 8%; Population Membrane Permeable-Phenotype (%) [7]: 0%; Population Mitochondria Different-Phenotype (%) [7]: 8%; Population Mitotic Cells (%) [7]: 27%; Population Normal (%) [7]: 91%; Population Pyknosed Nuclei (%) [7]: 8%; Population Tubulin-Different-Phenotype (%) [7]: 38%; Total Cell Count [7]: 232; Population Apoptotic (%) [8]: 50%; Population Fragmented Nuclei (%) [8]: 38%; Population Healthy Nuclei (%) [8]: 51%; Population Hoechst High Intensity Objects (%) [8]: 4%; Population Membrane Permeable-Phenotype (%) [8]: 3%; Population Mitochondria Different-Phenotype (%) [8]: 19%; Population Mitotic Cells (%) [8]: 50%; Population Normal (%) [8]: 95%; Population Pyknosed Nuclei (%) [8]: 9%; Population Tubulin-Different-Phenotype (%) [8]: 65%; Total Cell Count [8]: 168; Population Apoptotic (%) [9]: 62%; Population Fragmented Nuclei (%) [9]: 28%; Population Healthy Nuclei (%) [9]: 63%; Population Hoechst High Intensity Objects (%) [9]: 3%; Population Membrane Permeable-Phenotype (%) [9]: 0%; Population Mitochondria Different-Phenotype (%) [9]: 4%; Population Mitotic Cells (%) [9]: 37%; Population Normal (%) [9]: 96%; Population Pyknosed Nuclei (%) [9]: 8%; Population Tubulin-Different-Phenotype (%) [9]: 31%; Total Cell Count [9]: 201; Population Apoptotic (%) [10]: 53%; Population Fragmented Nuclei (%) [10]: 33%; Population Healthy Nuclei (%) [10]: 58%; Population Hoechst High Intensity Objects (%) [10]: 4%; Population Membrane Permeable-Phenotype (%) [10]: 1%; Population Mitochondria Different-Phenotype (%) [10]: 6%; Population Mitotic Cells (%) [10]: 46%; Population Normal (%) [10]: 95%; Population Tubulin-Different-Phenotype (%) [10]: 33%; Total Cell Count [10]: 170; Population Apoptotic (%) [11]: 79%; Population Fragmented Nuclei (%) [11]: 19%; Population Healthy Nuclei (%) [11]: 69%; Population Hoechst High Intensity Objects (%) [11]: 6%; Population Membrane Permeable-Phenotype (%) [11]: 1%; Population Mitochondria Different-Phenotype (%) [11]: 8%; Population Mitotic Cells (%) [11]: 20%; Population Normal (%) [11]: 93%; Population Pyknosed Nuclei (%) [11]: 10%; Population Tubulin-Different-Phenotype (%) [11]: 49%; Total Cell Count [11]: 240; Population Apoptotic (%) [12]: 71%; Population Fragmented Nuclei (%) [12]: 42%; Population Healthy Nuclei (%) [12]: 53%; Population Hoechst High Intensity Objects (%) [12]: 3%; Population Membrane Permeable-Phenotype (%) [12]: 5%; Population Mitochondria Different-Phenotype (%) [12]: 11%; Population Mitotic Cells (%) [12]: 28%; Population Normal (%) [12]: 96%; Population Pyknosed Nuclei (%) [12]: 3%; Population Tubulin-Different-Phenotype (%) [12]: 55%; Total Cell Count [12]: 184

**Q.** Which results are given for CC(C)C[C@H](CO)Nc1nc(S[C@@H](C)c2ccccc2)nc2nc(N)sc12 [AZD-8797]?
**A.** Population Apoptotic (%) [1]: 25%; Population Fragmented Nuclei (%) [1]: 23%; Population Healthy Nuclei (%) [1]: 62%; Population Hoechst High Intensity Objects (%) [1]: 1%; Population Membrane Permeable-Phenotype (%) [1]: 3%; Population Mitochondria Different-Phenotype (%) [1]: 3%; Population Mitotic Cells (%) [1]: 75%; Population Normal (%) [1]: 98%; Population Pyknosed Nuclei (%) [1]: 13%; Population Tubulin-Different-Phenotype (%) [1]: 23%; Total Cell Count [1]: 146; Population Apoptotic (%) [2]: 31%; Population Fragmented Nuclei (%) [2]: 22%; Population Healthy Nuclei (%) [2]: 55%; Population Hoechst High Intensity Objects (%) [2]: 4%; Population Membrane Permeable-Phenotype (%) [2]: 16%; Population Mitochondria Different-Phenotype (%) [2]: 6%; Population Mitotic Cells (%) [2]: 68%; Population Normal (%) [2]: 95%; Population Pyknosed Nuclei (%) [2]: 21%; Population Tubulin-Different-Phenotype (%) [2]: 46%; Total Cell Count [2]: 92; Population Apoptotic (%) [3]: 38%; Population Fragmented Nuclei (%) [3]: 18%; Population Healthy Nuclei (%) [3]: 64%; Population Hoechst High Intensity Objects (%) [3]: 3%; Population Membrane Permeable-Phenotype (%) [3]: 0%; Population Mitochondria Different-Phenotype (%) [3]: 6%; Population Mitotic Cells (%) [3]: 61%; Population Normal (%) [3]: 96%; Population Pyknosed Nuclei (%) [3]: 17%; Population Tubulin-Different-Phenotype (%) [3]: 46%; Total Cell Count [3]: 156; Population Apoptotic (%) [4]: 36%; Population Fragmented Nuclei (%) [4]: 36%; Population Healthy Nuclei (%) [4]: 41%; Population Hoechst High Intensity Objects (%) [4]: 5%; Population Membrane Permeable-Phenotype (%) [4]: 10%; Population Mitochondria Different-Phenotype (%) [4]: 27%; Population Mitotic Cells (%) [4]: 64%; Population Normal (%) [4]: 94%; Population Pyknosed Nuclei (%) [4]: 21%; Population Tubulin-Different-Phenotype (%) [4]: 66%; Total Cell Count [4]: 122; Population Apoptotic (%) [5]: 44%; Population Fragmented Nuclei (%) [5]: 15%; Population Healthy Nuclei (%) [5]: 69%; Population Hoechst High Intensity Objects (%) [5]: 1%; Population Membrane Permeable-Phenotype (%) [5]: 1%; Population Mitochondria Different-Phenotype (%) [5]: 1%; Population Mitotic Cells (%) [5]: 55%; Population Normal (%) [5]: 98%; Population Pyknosed Nuclei (%) [5]: 14%; Population Tubulin-Different-Phenotype (%) [5]: 24%; Total Cell Count [5]: 124; Population Apoptotic (%) [6]: 31%; Population Fragmented Nuclei (%) [6]: 29%; Population Healthy Nuclei (%) [6]: 54%; Population Hoechst High Intensity Objects (%) [6]: 0%; Population Membrane Permeable-Phenotype (%) [6]: 17%; Population Mitochondria Different-Phenotype (%) [6]: 3%; Population Mitotic Cells (%) [6]: 68%; Population Normal (%) [6]: 99%; Population Pyknosed Nuclei (%) [6]: 15%; Population Tubulin-Different-Phenotype (%) [6]: 46%; Total Cell Count [6]: 103; Population Apoptotic (%) [7]: 57%; Population Fragmented Nuclei (%) [7]: 21%; Population Healthy Nuclei (%) [7]: 66%; Population Hoechst High Intensity Objects (%) [7]: 1%; Population Membrane Permeable-Phenotype (%) [7]: 0%; Population Mitochondria Different-Phenotype (%) [7]: 15%; Population Mitotic Cells (%) [7]: 42%; Population Normal (%) [7]: 98%; Population Pyknosed Nuclei (%) [7]: 12%; Population Tubulin-Different-Phenotype (%) [7]: 38%; Total Cell Count [7]: 168; Population Apoptotic (%) [8]: 33%; Population Fragmented Nuclei (%) [8]: 42%; Population Healthy Nuclei (%) [8]: 38%; Population Hoechst High Intensity Objects (%) [8]: 2%; Population Membrane Permeable-Phenotype (%) [8]: 8%; Population Mitochondria Different-Phenotype (%) [8]: 25%; Population Mitotic Cells (%) [8]: 66%; Population Normal (%) [8]: 97%; Population Pyknosed Nuclei (%) [8]: 19%; Population Tubulin-Different-Phenotype (%) [8]: 85%; Total Cell Count [8]: 126; Population Apoptotic (%) [9]: 50%; Population Fragmented Nuclei (%) [9]: 25%; Population Healthy Nuclei (%) [9]: 60%; Population Hoechst High Intensity Objects (%) [9]: 1%; Population Membrane Permeable-Phenotype (%) [9]: 1%; Population Mitochondria Different-Phenotype (%) [9]: 1%; Population Mitotic Cells (%) [9]: 50%; Population Normal (%) [9]: 98%; Population Pyknosed Nuclei (%) [9]: 13%; Population Tubulin-Different-Phenotype (%) [9]: 11%; Total Cell Count [9]: 135; Population Apoptotic (%) [10]: 47%; Population Fragmented Nuclei (%) [10]: 30%; Population Healthy Nuclei (%) [10]: 48%; Population Hoechst High Intensity Objects (%) [10]: 4%; Population Membrane Permeable-Phenotype (%) [10]: 4%; Population Mitochondria Different-Phenotype (%) [10]: 4%; Population Mitotic Cells (%) [10]: 52%; Population Normal (%) [10]: 95%; Population Pyknosed Nuclei (%) [10]: 20%; Population Tubulin-Different-Phenotype (%) [10]: 54%; Total Cell Count [10]: 95; Population Apoptotic (%) [11]: 60%; Population Fragmented Nuclei (%) [11]: 25%; Population Healthy Nuclei (%) [11]: 65%; Population Hoechst High Intensity Objects (%) [11]: 2%; Population Membrane Permeable-Phenotype (%) [11]: 0%; Population Mitochondria Different-Phenotype (%) [11]: 13%; Population Mitotic Cells (%) [11]: 40%; Population Normal (%) [11]: 97%; Population Pyknosed Nuclei (%) [11]: 9%; Population Tubulin-Different-Phenotype (%) [11]: 35%; Total Cell Count [11]: 168; Population Apoptotic (%) [12]: 35%; Population Fragmented Nuclei (%) [12]: 45%; Population Healthy Nuclei (%) [12]: 40%; Population Hoechst High Intensity Objects (%) [12]: 1%; Population Membrane Permeable-Phenotype (%) [12]: 12%; Population Mitochondria Different-Phenotype (%) [12]: 18%; Population Mitotic Cells (%) [12]: 64%; Population Normal (%) [12]: 98%; Population Pyknosed Nuclei (%) [12]: 14%; Population Tubulin-Different-Phenotype (%) [12]: 89%; Total Cell Count [12]: 121
